Active and inactive are the calls of the source. No cut-off for these calls is given here.

The subject of data set [1] is PBMC. The data set is described as follows: Reduction of CCR5 density on human sPBMC at 0.1 to 1 nM after 6 days by quantitative fluorescence-activated cell sorting. Type of data set: functional, cell-based. The procedure, abridged:
(§1)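 PBMCs cultured 6 days with IL-2 and RAPA. Blocked 30 min at room temperature (PBS with 2% human serum, 5% horse serum, 0.1% azide), then stained 30 min with PE antibodies. Surface molecules per cell from FL-2 by Quantibrite-PE bead regression, PE/antibody ratio 1:1. Means ± SD from seven donors; Student's t test versus untreated.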

The test system of data set [2] is PBMC. The data set is described as follows: Reduction of CXCR4 density on human PBMC at 0.1 to 1 nM after 6 days by quantitative fluorescence-activated cell sorting. Type of data set: functional, cell-based. An outline of the steps:
as §1

Data set [3] has as its system PBMC. The data set is described as follows: Reduction of CD4 density on human PBMC at 1 nM after 6 days by quantitative fluorescence-activated cell sorting. Type of data set: functional. More on the design: scale not given: the % may be the effect or the level left. The procedure, abridged:
as §1

Data set [4] relates to Human immunodeficiency virus 1. Description: Antiviral activity against HIV1 ADA in human PBMC assessed as reduction of p24 antigen levels after 4 days of infection. The class given is functional, organism-based. The procedure, abridged: (§2)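 PBMCs cultured 6 days with IL-2 (100 U/ml) plus RAPA, then exposed 2 h to HIV-1 ADA (R5) or IIIb (X4) at MOI 0.001, washed three times with PBS, and kept in IL-2 medium with drugs. p24 in supernatant by ELISA on day 4 after infection. Means ± SD of independent experiments.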

Data set [5] has as its system Human immunodeficiency virus 1. Description: Antiviral activity against HIV1 R5 assessed as inhibition of cell-cell fusion between R5-envelope expressing HEK293T cells and CD8 depleted human PBMCs pretreated for 6 days. Particulars: Human immunodeficiency virus 1, R5, HEK-293T. Type of data set: functional, organism-based. An outline of the steps:
(§3)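 Target cells were CD8-depleted PBMCs pretreated 6 days with RAPA and labeled with calcein-AM. Effectors were 293T cells transfected with JRFL (R5) or HXB2 (X4) Env plus Rev, loaded with CMTMR on day 2. Cells cocultured 1:3 ± T-20 for 2.5 h at 37°C in HEPES-DMEM pH 7.2 with BSA 1 mg/ml. Double-positive cells scored by microscopy, ≥100 cells, normalized to no-T-20 fusion. EC50 from F = 100/(1 + Ci/EC50).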

The subject of data set [6] is Human immunodeficiency virus 1. The data set is described as follows: Antiviral activity against HIV1 X4 assessed as inhibition of cell-cell fusion between X4-envelope expressing HEK293T cells and CD8 depleted human PBMCs pretreated for 6 days. As to conditions: Human immunodeficiency virus 1, X4, HEK-293T. Type of data set: functional, organism-based. An outline of the steps:
as §3

Data set [7] deals with Human immunodeficiency virus 1. Description: Antiviral activity against HIV1 ADA in human PBMC assessed as reduction of p24 antigen levels. The class given is functional, organism-based. Particulars: Human immunodeficiency virus 1, ADA. An outline of the steps:
as §2

Data set [8] relates to Human immunodeficiency virus 1. Description: Antiviral activity against HIV1 R5 in human PBMC assessed as fractional inhibition of viral replication at 0.125 nM. The class given is functional. The procedure, abridged: (§4)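 Fixed-ratio combination in PBMC p24 infectivity assays (RAPA pretreatment, MOI 0.001, p24 ELISA day 4). Each drug tested alone in twofold dilutions, RAPA 0.125–2 nM and T-20 2.5–40 nM, and in a 1/20 RAPA/T-20 molar ratio. Median-effect (Chou) analysis gave Dm, m, r, combination index and dose reduction index.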

Data set [9] relates to Human immunodeficiency virus 1. Description: Antiviral activity against HIV1 R5 in human PBMC assessed as fractional inhibition of viral replication at 0.250 nM. The class given is functional. The procedure, abridged:
as §4

Data set [10] concerns Human immunodeficiency virus 1. Description: Antiviral activity against HIV1 R5 in human PBMC assessed as fractional inhibition of viral replication at 0.5 nM. The class given is functional. The procedure, abridged:
as §4

Data set [11] deals with Human immunodeficiency virus 1. The data set is described as follows: Antiviral activity against HIV1 R5 in human PBMC assessed as fractional inhibition of viral replication at 1 nM. The class given is functional. The procedure, abridged: as §4
The test system of data set [12] is Human immunodeficiency virus 1. Description: Antiviral activity against HIV1 R5 in human PBMC assessed as fractional inhibition of viral replication at 2 nM. The class given is functional. The procedure, abridged: as §4
Data set [13] concerns Human immunodeficiency virus 1. Description: Antiviral activity against HIV1 R5 in human PBMC assessed as fractional inhibition of viral replication. The class given is functional, organism-based. Particulars: Human immunodeficiency virus 1, R5. The procedure, abridged: as §4
The subject of data set [14] is PBMC. Description: Effect on cell viability of human PBMC at 0.03 to 1 nM after 14 days by trypan blue staining. Type of data set: cell-based. As to conditions: 336 h, 0.001 µM. The procedure, abridged: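 PBMCs cultured with IL-2 and RAPA for 14 days; viability by trypan blue staining. Means ± SD from seven donors.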
For data set [15], the system named is PBMC. The data set is described as follows: Effect on cell viability of human PBMC pretreated for 14 days by trypan blue staining. As to conditions: 336 h.
In data set [16] the test system is Human immunodeficiency virus 1. Description: Antiviral activity against HIV1 X4 in human PBMC assessed as reduction of p24 antigen levels. The class given is functional, organism-based. As to conditions: Human immunodeficiency virus 1, X4. The procedure, abridged: as §2
Data set [17] relates to Human immunodeficiency virus 1. The data set is described as follows: Antiviral activity against HIV1 R5 in human PBMC assessed as fractional inhibition of viral replication at 2.5 nM. The class given is functional. The procedure, abridged: as §4
For data set [18], the system named is Human immunodeficiency virus 1. The data set is described as follows: Antiviral activity against HIV1 R5 in human PBMC assessed as fractional inhibition of viral replication at 5 nM. Type of data set: functional. The procedure, abridged: as §4
Data set [19] deals with Human immunodeficiency virus 1. Description: Antiviral activity against HIV1 R5 in human PBMC assessed as fractional inhibition of viral replication at 10 nM. The class given is functional. The procedure, abridged:
as §4

The subject of data set [20] is Human immunodeficiency virus 1. The data set is described as follows: Antiviral activity against HIV1 R5 in human PBMC assessed as fractional inhibition of viral replication at 20 nM. The class given is functional. The procedure, abridged:
as §4

For data set [21], the system named is Human immunodeficiency virus 1. Description: Antiviral activity against HIV1 R5 in human PBMC assessed as fractional inhibition of viral replication at 40 nM. Type of data set: functional. The procedure, abridged:
as §4

Take `CO[C@H]1C[C@@H]2CC[C@@H](C)[C@@](O)(O2)C(=O)C(=O)N2CCCC[C@H]2C(=O)O[C@H]([C@H](C)C[C@@H]2CC[C@@H](O)[C@H](OC)C2)CC(=O)[C@H](C)/C=C(\C)[C@@H](O)[C@@H](OC)C(=O)[C@H](C)C[C@H](C)/C=C/C=C/C=C/1C` [SIROLIMUS]: the result in data set [1] and in data set [4] was Active. In data set [2], the outcome was inactive. In addition, the Activity in [3] stood at 15%; in data set [8], 0.34; in [9] it was 0.66; in data set [10], 0.78; in data set [11] it was 0.85; in [12], 0.92. Also, the Activity entry in data set [14] and in [15] was “Non-toxic” in each case. The EC50 amounted to 0.1 nM in data set [5], 1.3 nM in data set [6], 0.15 nM in data set [7] and 0.18 nM in data set [13].
enfuvirtide: the EC50 in [7] is 10 nM; in [16], 2.5 nM; in [13] it was 12.9 nM. In addition, the Activity was 0.23 in data set [17]; 0.24 in [18]; 0.5 in data set [19]; 0.57 in data set [20]; 0.73 in data set [21].

Values taken from ChEMBL document CHEMBL1157364, “Rapamycin reduces CCR5 density levels on CD4 T cells, and this effect results in potentiation of enfuvirtide (T-20) against R5 strains of human immunodeficiency virus type 1 in vitro” (Antimicrob Agents Chemother, 2007).
